≈ marks a conversion by molar mass, not a printed value.
Tests used:
[1] = Ratio of inhibitory concentration against Hepatitis C Viral IRES in HC40 cells to that of HCF cells was determined; format: functional
Outline: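 Ratio of the HC40 value to the HCF value. HCF cells are pooled Huh-7 stably transfected with CMV-Fluci (CMV control, no IRES control). Both lines seeded at 1.5×10^4/well 24 h ahead, dosed at various concentrations in 0.2% DMSO final for 24 h at 37 °C, washed twice in PBS, lysed in luciferin buffer for 10 min in the dark, and luciferase read.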

[2] = test system: Huh-7; test: Cytotoxic concentration of compound HC40 cells determined by using MTT assay; format: functional; details: Homo sapiens
[3] = test system: Huh-7; test: Anti-Hepatitis C Viral IRES activity of compound by measured as Fluci signal in HC40 cells; format: functional, cell-based; details: Homo sapiens
Outline: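 Huh7-derived HC40 line expressing CAT-IRES-Fluci under a CMV promoter, so luciferase reports IRES-dependent translation. Cells seeded at 1.5×10^4/well 24 h before dosing. Compounds added at various concentrations in 0.2% DMSO final and incubated 24 h at 37 °C. Cells washed twice in PBS, lysed 10 min in the dark in luciferin lysis buffer, then luciferase read.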

IC50 [3] [µg/mL] | Compound | Ratio [1] | CC50 [2] [µg/mL]
1 | CCN(CC)c1ccc2[o+]c3cc(C)c(N)cc3nc2c1.[Cl-] | 3 | < 1
> 10 | Nc1ccc2c(c1)NC(=O)c1cc(N)cnc1O2 |  | > 10
> 10 | Cc1cc2nc3ccc(N(C)C)cc3nc2cc1I |  | > 10
3.74 (≈ 16.6 µM) | Cc1cc2nc3ccc(O)cc3nc2cc1N | >2.7 | > 10
2.19 (≈ 8.58 µM) | CN(C)c1ccc(Nc2ccc(N(C)C)cc2)cc1 | 0.8 | 2.3 (≈ 9.01 µM)
> 10 | Nc1ccc2c(c1)Oc1ncccc1C(=O)N2 |  | > 10
> 10 | Nc1ccc2[nH]c3ccc(N)cc3c2c1 |  | > 10
> 10 | Nc1ccc(Nc2ccc(N)cc2)cc1 |  | 
> 10 | CN(C)c1ccc2c(c1)Sc1cc(N(C)C)ccc1N2C(=O)c1ccccc1 |  | > 10
0.02 (≈ 0.0793 µM) | Cc1cc2nc3ccc(N(C)C)cc3nc2cc1N | 10 | > 10
1 (≈ 2.79 µM) | Cc1cc2c(cc1N)N(c1ccccc1C)c1cc(N(C)C)c(C)cc1N2 | 1 | > 10
2.86 | CC(=O)[O-].Nc1ccc2nc3ccc(N)cc3[s+]c2c1 [THIONIN ACETATE] | 1.7 | 4.67

Compound | IC50 [3] [µg/mL] | Ratio [1] | CC50 [2] [µg/mL]
Nc1cc2nc3ccccc3nc2cc1N | 4.03 (≈ 19.2 µM) | 2.5 | > 10
CN(C)c1ccc(C(=O)c2ccc(N(C)C)cc2)cc1 [MICHLER'S KETONE] | > 10 |  | 
